Measurements published in ChEMBL document CHEMBL4138200, “Amino acid and peptide prodrugs of diphenylpropanones positive allosteric modulators of α7 nicotinic receptors with analgesic activity” (Eur J Med Chem, 2018).
In brackets after ≈: the same amount, converted by molar mass. Activity calls are given as the source filed them.

How the values were obtained:
[1] = Aqueous solubility of the compound in PBS buffer; assay type: physicochemical
[2] = target: Neuronal acetylcholine receptor subunit alpha-7 (Homo sapiens) (UniProt P36544); assay: Positive allosteric modulation of human alpha7 nAChR expressed in Xenopus laevis oocytes assessed as acetyl choline-evoked currents at 10 uM at -80 mV holding potential prtreated for 2 mins followed by co-treatment with acetyl choline by electrophysiology method relative to acetyl choline; assay type: cell-based
Chain of Neuronal acetylcholine receptor subunit alpha-7 (Homo sapiens) (P36544 whole entry): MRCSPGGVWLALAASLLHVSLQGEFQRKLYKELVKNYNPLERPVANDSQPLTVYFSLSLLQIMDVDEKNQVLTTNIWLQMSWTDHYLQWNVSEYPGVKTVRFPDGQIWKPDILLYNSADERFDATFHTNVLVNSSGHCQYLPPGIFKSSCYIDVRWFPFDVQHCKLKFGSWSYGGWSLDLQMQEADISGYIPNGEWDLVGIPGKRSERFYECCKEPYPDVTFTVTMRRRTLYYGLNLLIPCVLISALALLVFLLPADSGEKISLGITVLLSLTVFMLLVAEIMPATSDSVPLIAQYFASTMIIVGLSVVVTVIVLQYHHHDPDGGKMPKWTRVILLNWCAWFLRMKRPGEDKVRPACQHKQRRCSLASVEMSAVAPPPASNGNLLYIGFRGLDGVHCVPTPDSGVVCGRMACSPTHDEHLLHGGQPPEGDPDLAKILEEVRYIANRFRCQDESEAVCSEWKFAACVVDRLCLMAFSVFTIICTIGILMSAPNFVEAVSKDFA
Procedure, shortened: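 Defolliculated Xenopus laevis oocytes were injected with 5 ng α7 cRNA and recorded 2–3 days later at 22°C, -80 mV. Compound (10 μM) was bath-preapplied for 2 min, then co-applied with 200 μM ACh by fast pipette application for 0.6 s. Peak current is expressed relative to the ACh-alone control (100%).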

Rattus norvegicus [3] = assay: Analgesic activity in CFA-induced paw inflammation Wistar rat model assessed as increase in paw withdrawal latency at 10 mg/kg, iv administered at 24 hrs post CFA injection measured at 1 hr post compound administration; assay type: functional, organism-based
Procedure, shortened: (§1)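 Male Wistar rats (250–300 g). CFA emulsion (1:1 oil/saline, 0.5 mg/ml, 50 μl) was injected intraplantar into the hind paw. 24 h later, compound was dissolved in DMSO, diluted in 0.9% saline (final DMSO 2,5%) and given iv at 10 mg/kg in 0,5 ml. Paw withdrawal latency was measured on a dynamic plantar aesthesiometer (ramp 2.5 g/s, 50 g cutoff), as the mean of three readings per time point, for up to 4 h; n ≥ 6 rats/group, two-way ANOVA with Bonferroni.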

Rattus norvegicus [4] = assay: Analgesic activity in CFA-induced paw inflammation Wistar rat model assessed as increase in paw withdrawal latency at 10 mg/kg, iv administered at 24 hrs post CFA injection measured at 30 mins post compound administration; assay type: functional, organism-based; procedure, shortened: as §1
[5] = Permeability across apical to basolateral side in human Caco2 cells; assay type: ADME, cell-based; details: Caco-2, read-out: permeability

SMILES	Activity [2] [%]	other results
O=C(CCc1ccc(O)cc1O)c1cc(O)ccc1O	989	–
CC(C)C(N)C(=O)NC(C(=O)Oc1ccc(CCC(=O)c2cc(O)ccc2O)c(O)c1)C(C)C (stereo in doubt)	26.7	–
Br.CC(C)C(N)C(=O)NC(C(=O)Oc1ccc(CCC(=O)c2cc(O)ccc2O)cc1)C(C)C (stereo in doubt)	14.7	solubility ([1]; buffer): Soluble; Activity (Rattus norvegicus [3]): inactive; Activity (Rattus norvegicus [4]): Active
CC(C)C(N)C(=O)NC(C(=O)Oc1ccc(/C=C/C(=O)c2cc(O)ccc2O)c(O)c1)C(C)C (stereo in doubt)	24.5	–
O=C(CCc1ccc(O)cc1)c1cc(O)ccc1O	666	solubility ([1]; PBS buffer, read-out: solubility): 160 µM (≈ 41.3 µg/mL); Papp A→B [5]: 33.5 ×10⁻⁶ cm/s

Now from value to compound, other results behind:

Activity [2] [%]	SMILES	other results
25.3	Br.CC(C)C(N)C(=O)N1CCC[C@H]1C(=O)NC(C(=O)Oc1ccc(CCC(=O)c2cc(O)ccc2O)c(O)c1)C(C)C (stereo in doubt)	solubility ([1]; buffer): Soluble
24.7	CC(C)C(N)C(=O)N1CCC[C@H]1C(=O)NC(C(=O)Oc1ccc(CCC(=O)c2cc(O)ccc2O)cc1)C(C)C (stereo in doubt)	Activity (Rattus norvegicus [3]): Active
